The structures appear in SMILES notation. Active and inactive are the calls of the source. No cut-off for these calls is given here.

The first data set deals with Nucleic Acid. The experiment in a line: Binding affinity to DNA assessed as thermal transition of DNA relative to control. Type of data set: nucleic-acid assay.
Settings: not given
Take `CC/C=C\C/C=C\C/C=C\C/C=C\C/C=C\C/C=C\CCC(=O)Oc1cccc2c1C(=O)C=CC2=O`: the result was inactive.

For `CC/C=C\C/C=C\C/C=C\CCCCCCCC(=O)Oc1cccc2c1C(=O)C=CC2=O`, the outcome was inactive.

As for `CC/C=C\C/C=C\C/C=C\C/C=C\C/C=C\CCCC(=O)Oc1cccc2c1C(=O)C=CC2=O`, the outcome was inactive.

With `CCCCCCCCCCCCCCCCCC(=O)Oc1cccc2c1C(=O)C=CC2=O`, the result was inactive.

For a further data set, the system named is RAW264.7. As to the kind of experiment: Cytotoxicity against mouse RAW264.7 cells at 5 uM. As to conditions: raw264.7, 5 µM. Type of data set: cell-based.
Take `CC/C=C\C/C=C\C/C=C\C/C=C\C/C=C\C/C=C\CCC(=O)Oc1cccc2c1C(=O)C=CC2=O`: the Activity entry was “Non-toxic”.

With `CC/C=C\C/C=C\C/C=C\CCCCCCCC(=O)Oc1cccc2c1C(=O)C=CC2=O`, the Activity result is recorded as “Non-toxic”.

Take `CC/C=C\C/C=C\C/C=C\C/C=C\C/C=C\CCCC(=O)Oc1cccc2c1C(=O)C=CC2=O`: the Activity entry is reported as “Non-toxic”.

With `CCCCCCCCCCCCCCCCCC(=O)Oc1cccc2c1C(=O)C=CC2=O`, the Activity result was “Non-toxic”.

Tested on in a further data set: not listed separately
As to the kind of experiment: Cytotoxicity against mouse RAW264.7 cells. It is filed as cell-based. As to conditions: read-out: LD50 (the source's name).
Regarding `CC/C=C\C/C=C\C/C=C\C/C=C\C/C=C\C/C=C\CCC(=O)Oc1cccc2c1C(=O)C=CC2=O`, the CC50 was > 10 µM.

With `CC/C=C\C/C=C\C/C=C\CCCCCCCC(=O)Oc1cccc2c1C(=O)C=CC2=O`, the CC50 was > 10 µM.

On to `CC/C=C\C/C=C\C/C=C\C/C=C\C/C=C\CCCC(=O)Oc1cccc2c1C(=O)C=CC2=O`, for which the CC50 was > 10 µM.

Turning to `CCCCCCCCCCCCCCCCCC(=O)Oc1cccc2c1C(=O)C=CC2=O`, the CC50 is > 10 µM.

A further data set concerns Mus musculus. As to the kind of experiment: Antiinflammatory activity in mouse assessed as inhibition of TPA-induced mouse ear edema at 500 ug/ear administered 30 mins before TPA challenge measured after 7 hrs relative to untreated control. It is filed as functional, organism-based.
Settings: not given
An outline of the steps:
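Compound (500 µg) applied to one mouse ear; 30 min later TPA (0.5 µg) applied to both ears. Edema scored after 7 h and expressed as percentage of edema. Mean ± SE, n = 6.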
As for `CC/C=C\C/C=C\C/C=C\C/C=C\C/C=C\C/C=C\CCC(=O)Oc1cccc2c1C(=O)C=CC2=O`, the outcome was Active.

In the case of `CC/C=C\C/C=C\C/C=C\CCCCCCCC(=O)Oc1cccc2c1C(=O)C=CC2=O`, the outcome was Active.

For the compound `CC/C=C\C/C=C\C/C=C\C/C=C\C/C=C\CCCC(=O)Oc1cccc2c1C(=O)C=CC2=O`, the result was Active.

As for `CCCCCCCCCCCCCCCCCC(=O)Oc1cccc2c1C(=O)C=CC2=O`, the result was Active.

A further data set deals with T1, DNA polymerase lambda (Homo sapiens) (UniProt Q9UGP5).
T1 sequence (whole entry): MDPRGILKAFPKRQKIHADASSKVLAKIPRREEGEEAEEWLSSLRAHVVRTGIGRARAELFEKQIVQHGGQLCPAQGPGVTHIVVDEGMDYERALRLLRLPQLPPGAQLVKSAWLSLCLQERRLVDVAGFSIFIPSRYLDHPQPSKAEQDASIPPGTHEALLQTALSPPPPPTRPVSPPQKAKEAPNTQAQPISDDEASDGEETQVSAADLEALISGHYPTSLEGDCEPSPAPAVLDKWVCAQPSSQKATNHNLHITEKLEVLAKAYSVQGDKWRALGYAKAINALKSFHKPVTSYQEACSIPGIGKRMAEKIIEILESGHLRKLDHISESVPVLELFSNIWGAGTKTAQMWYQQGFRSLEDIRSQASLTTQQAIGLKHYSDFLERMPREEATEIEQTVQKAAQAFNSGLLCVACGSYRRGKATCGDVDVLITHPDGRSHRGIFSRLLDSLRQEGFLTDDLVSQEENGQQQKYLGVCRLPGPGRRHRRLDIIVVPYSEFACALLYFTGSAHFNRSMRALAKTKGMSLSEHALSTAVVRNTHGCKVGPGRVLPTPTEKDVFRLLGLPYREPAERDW
The experiment in a line: Inhibition of recombinant His-tagged human DNA polymerase lambda using poly(dA)/oligo(dT)18 (A/T = 2/1) and dTTP as the DNA template-primer and nucleotide substrate at 10 uM after 60 mins.
Settings: not given
In outline: (§1)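 Compound in DMSO, sonicated 30 s. Premixed 0 °C, 10 min with enzyme (0.05 units) in 50 mM Tris-HCl pH 7.5, 1 mM DTT, 50% glycerol, 0.1 mM EDTA, then added to standard reaction mixture. Template-primers: poly(dA)/oligo(dT)18 (2/1) for pols, oligo(dT)18 for TdT, poly(rA)/oligo(dT)18 for HIV-1 RT, with [3H]dTTP. 60 min at 37 °C (Taq 74 °C). Activity relative to no-inhibitor control; mean ± SE of three experiments.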
Consider `CC/C=C\C/C=C\C/C=C\C/C=C\C/C=C\C/C=C\CCC(=O)Oc1cccc2c1C(=O)C=CC2=O`, for which the inhibition result was “Active”.

As to `CC/C=C\C/C=C\C/C=C\CCCCCCCC(=O)Oc1cccc2c1C(=O)C=CC2=O`, the inhibition result is “Active”.

Regarding `CC/C=C\C/C=C\C/C=C\C/C=C\C/C=C\CCCC(=O)Oc1cccc2c1C(=O)C=CC2=O`, the inhibition result was “Active”.

In the case of `CCCCCCCCCCCCCCCCCC(=O)Oc1cccc2c1C(=O)C=CC2=O`, the inhibition entry is “Active”.

For a further data set, the species on record is Bos taurus. As to the kind of experiment: Inhibition of calf DNA polymerase alpha using poly(dA)/oligo(dT)18 (A/T = 2/1) and dTTP as the DNA template-primer and nucleotide substrate at 10 uM after 60 mins.
Settings: not given
In outline:
as §1
Consider `CC/C=C\C/C=C\C/C=C\C/C=C\C/C=C\C/C=C\CCC(=O)Oc1cccc2c1C(=O)C=CC2=O`, for which the inhibition result is “Active”.

`CC/C=C\C/C=C\C/C=C\CCCCCCCC(=O)Oc1cccc2c1C(=O)C=CC2=O`: the inhibition result was “Active”.

As to `CC/C=C\C/C=C\C/C=C\C/C=C\C/C=C\CCCC(=O)Oc1cccc2c1C(=O)C=CC2=O`, the inhibition result was “Active”.

In the case of `CCCCCCCCCCCCCCCCCC(=O)Oc1cccc2c1C(=O)C=CC2=O`, the inhibition result is “Active”.

For the next data set, the species on record is Homo sapiens. As to the kind of experiment: Inhibition of histidine-tagged human DNA polymerase gamma using poly(dA)/oligo(dT)18 (A/T = 2/1) and dTTP as the DNA template-primer and nucleotide substrate at 10 uM after 60 mins.
Settings: not given
In outline:
as §1
For `CC/C=C\C/C=C\C/C=C\C/C=C\C/C=C\C/C=C\CCC(=O)Oc1cccc2c1C(=O)C=CC2=O`, the inhibition entry is “Active”.

`CC/C=C\C/C=C\C/C=C\CCCCCCCC(=O)Oc1cccc2c1C(=O)C=CC2=O`: the inhibition entry was “Active”.

Consider `CC/C=C\C/C=C\C/C=C\C/C=C\C/C=C\CCCC(=O)Oc1cccc2c1C(=O)C=CC2=O`, for which the inhibition entry was “Active”.

With `CCCCCCCCCCCCCCCCCC(=O)Oc1cccc2c1C(=O)C=CC2=O`, the inhibition entry was “Active”.

The target of a further data set is T2, DNA polymerase kappa (Homo sapiens) (UniProt Q9UBT6).
T2 sequence (whole entry): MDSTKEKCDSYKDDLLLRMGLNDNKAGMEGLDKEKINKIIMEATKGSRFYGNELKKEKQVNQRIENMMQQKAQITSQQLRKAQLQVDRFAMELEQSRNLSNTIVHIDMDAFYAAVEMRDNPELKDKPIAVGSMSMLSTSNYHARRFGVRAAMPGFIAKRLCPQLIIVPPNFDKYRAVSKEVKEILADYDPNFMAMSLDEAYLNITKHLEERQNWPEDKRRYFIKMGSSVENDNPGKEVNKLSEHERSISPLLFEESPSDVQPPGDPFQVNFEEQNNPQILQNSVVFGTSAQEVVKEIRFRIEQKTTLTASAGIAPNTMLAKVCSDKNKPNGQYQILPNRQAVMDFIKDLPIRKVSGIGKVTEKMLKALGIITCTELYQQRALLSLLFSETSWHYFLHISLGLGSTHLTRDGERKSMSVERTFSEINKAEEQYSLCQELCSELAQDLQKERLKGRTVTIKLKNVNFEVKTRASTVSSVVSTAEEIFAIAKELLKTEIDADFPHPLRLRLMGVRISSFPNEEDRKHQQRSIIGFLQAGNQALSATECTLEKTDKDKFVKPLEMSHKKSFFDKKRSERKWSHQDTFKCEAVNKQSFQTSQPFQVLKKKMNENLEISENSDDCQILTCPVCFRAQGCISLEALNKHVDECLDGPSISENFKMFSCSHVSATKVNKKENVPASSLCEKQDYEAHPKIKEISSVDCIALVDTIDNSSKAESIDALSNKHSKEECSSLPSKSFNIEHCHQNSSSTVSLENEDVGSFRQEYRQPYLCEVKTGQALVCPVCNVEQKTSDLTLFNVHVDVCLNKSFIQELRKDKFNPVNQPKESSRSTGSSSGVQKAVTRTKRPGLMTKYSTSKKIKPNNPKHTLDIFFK
The experiment in a line: Inhibition of C-terminal His6-tagged human DNA polymerase kappa (amino acids 1 to 560) using poly(dA)/oligo(dT)18 (A/T = 2/1) and dTTP as the DNA template-primer and nucleotide substrate at 10 uM after 60 mins.
Settings: not given
In the case of `CC/C=C\C/C=C\C/C=C\C/C=C\C/C=C\C/C=C\CCC(=O)Oc1cccc2c1C(=O)C=CC2=O`, the inhibition entry is “Active”.

With `CC/C=C\C/C=C\C/C=C\CCCCCCCC(=O)Oc1cccc2c1C(=O)C=CC2=O`, the inhibition entry was “Active”.

`CC/C=C\C/C=C\C/C=C\C/C=C\C/C=C\CCCC(=O)Oc1cccc2c1C(=O)C=CC2=O`: the inhibition entry was “Active”.

Turning to `CCCCCCCCCCCCCCCCCC(=O)Oc1cccc2c1C(=O)C=CC2=O`, the inhibition entry is “Active”.

A further data set is filed under the species Bos taurus. As to the kind of experiment: Inhibition of calf DNA polymerase alpha using bovine deoxyribonuclease 1-treated DNA and dNTP as the DNA template-primer and nucleotide substrate at 10 uM after 60 mins.
Settings: not given
Consider `CC/C=C\C/C=C\C/C=C\C/C=C\C/C=C\C/C=C\CCC(=O)Oc1cccc2c1C(=O)C=CC2=O`, for which the inhibition entry is “Active”.

`CC/C=C\C/C=C\C/C=C\CCCCCCCC(=O)Oc1cccc2c1C(=O)C=CC2=O`: the inhibition result is “Active”.

Turning to `CC/C=C\C/C=C\C/C=C\C/C=C\C/C=C\CCCC(=O)Oc1cccc2c1C(=O)C=CC2=O`, the inhibition entry was “Active”.

On to `CCCCCCCCCCCCCCCCCC(=O)Oc1cccc2c1C(=O)C=CC2=O`, for which the inhibition entry was “Active”.

The species named for the next data set is Homo sapiens. As to the kind of experiment: Inhibition of histidine-tagged human DNA polymerase gamma using bovine deoxyribonuclease 1-treated DNA and dNTP as the DNA template-primer and nucleotide substrate at 10 uM after 60 mins.
Settings: not given
Turning to `CC/C=C\C/C=C\C/C=C\C/C=C\C/C=C\C/C=C\CCC(=O)Oc1cccc2c1C(=O)C=CC2=O`, the inhibition entry was “Active”.

Regarding `CC/C=C\C/C=C\C/C=C\CCCCCCCC(=O)Oc1cccc2c1C(=O)C=CC2=O`, the inhibition entry was “Active”.

For the compound `CC/C=C\C/C=C\C/C=C\C/C=C\C/C=C\CCCC(=O)Oc1cccc2c1C(=O)C=CC2=O`, the inhibition result was “Active”.

As for `CCCCCCCCCCCCCCCCCC(=O)Oc1cccc2c1C(=O)C=CC2=O`, the inhibition entry was “Active”.

The target of a further data set is T2, DNA polymerase kappa (Homo sapiens). As to the kind of experiment: Inhibition of C-terminal His6-tagged human DNA polymerase kappa (amino acids 1 to 560) using bovine deoxyribonuclease 1-treated DNA and dNTP as the DNA template-primer and nucleotide substrate at 10 uM after 60 mins.
Settings: not given
On to `CC/C=C\C/C=C\C/C=C\C/C=C\C/C=C\C/C=C\CCC(=O)Oc1cccc2c1C(=O)C=CC2=O`, for which the inhibition result is “Active”.

As for `CC/C=C\C/C=C\C/C=C\CCCCCCCC(=O)Oc1cccc2c1C(=O)C=CC2=O`, the inhibition result was “Active”.

For the compound `CC/C=C\C/C=C\C/C=C\C/C=C\C/C=C\CCCC(=O)Oc1cccc2c1C(=O)C=CC2=O`, the inhibition result was “Active”.

On to `CCCCCCCCCCCCCCCCCC(=O)Oc1cccc2c1C(=O)C=CC2=O`, for which the inhibition entry was “Active”.

A further data set concerns the target T1, DNA polymerase lambda (Homo sapiens). The experiment in a line: Inhibition of recombinant His-tagged human DNA polymerase lambda using bovine deoxyribonuclease 1-treated DNA and dNTP as the DNA template-primer and nucleotide substrate at 10 uM after 60 mins.
Settings: not given
On to `CC/C=C\C/C=C\C/C=C\C/C=C\C/C=C\C/C=C\CCC(=O)Oc1cccc2c1C(=O)C=CC2=O`, for which the inhibition result was “Active”.

As to `CC/C=C\C/C=C\C/C=C\CCCCCCCC(=O)Oc1cccc2c1C(=O)C=CC2=O`, the inhibition entry was “Active”.

In the case of `CC/C=C\C/C=C\C/C=C\C/C=C\C/C=C\CCCC(=O)Oc1cccc2c1C(=O)C=CC2=O`, the inhibition entry was “Active”.

On to `CCCCCCCCCCCCCCCCCC(=O)Oc1cccc2c1C(=O)C=CC2=O`, for which the inhibition entry is “Active”.

(Values after ChEMBL document CHEMBL1914406, “Inhibitory effect of novel 5-O-acyl juglones on mammalian DNA polymerase activity, cancer cell growth and inflammatory response” (Bioorg Med Chem, 2011).)
